Blank lines part the entries; values can stand above or below the compound they belong to.
Tests used:
[1] = Volume of distribution at steady state in male ICR mouse at 2 mg/kg, iv measured after 24 hrs by LC-MS/MS analysis; assay type: ADME, organism-based; details: in vivo
Outline: (§1)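 Male ICR mice (25–35 g) given one iv or oral dose of 2, 3 or 10 mg/kg. Vehicles were PEG400/DMA (80/20) for both routes, or DMSO/CrEL/D5W (5/5/90) iv and 1% CMC + 0.5% Tween80 oral. Plasma was taken by cardiac puncture at 0–24 h, three mice per time point. Parent drug was measured by LC-MS/MS and analysed noncompartmentally. DNAUC = AUC(0–inf)/dose.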

[2] = Toxicity in immunocompetent female C57BL/6 mouse implanted with mouse MC-38 cells assessed as body weight loss at 50 mg/kg, po administered twice a day with five days on and two days off for 3 weeks; assay type: organism-based; details: in vivo, 504 h
Outline: (§2)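 Syngeneic models in female C57BL/6 mice aged 6–7 weeks: MC38 (10⁵ cells) or Hepa1–6 (10⁶ cells) injected subcutaneously into the left flank. Oral dosing on a five-on/two-off schedule: MC38 at 50 mg/kg QD or BID for 3 weeks, Hepa1–6 at 30 mg/kg QD. Body weight was recorded weekly. n = 8–9 per group.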

[3] = Toxicity in immunocompetent female C57BL/6 mouse implanted with mouse MC-38 cells assessed as body weight loss at 50 mg/kg, po administered once a day with five days on and two days off for 3 weeks; assay type: organism-based; details: in vivo, 504 h; outline: as §2
[4] = Toxicity in BALB/c mouse implanted with mouse 4T1 cells assessed as body weight loss at 50 mg/kg, po administered once a day with five days on and two days off; assay type: organism-based; details: in vivo
Outline: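 Female Balb/c mice aged 6–7 weeks implanted with 4T1 cells (1 million in matrigel/medium) in the fourth left mammary fat pad. Treatment started near 50–60 mm³: 50 mg/kg oral QD on a five-on/two-off schedule. Body weight was measured weekly. n = 8–9 per group.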

[5] = Toxicity in immunodeficient NOD/SCID mouse xenografted with MER/AXL overexpressing human MDA-MB-231 cells assessed as body weight loss at 50 mg/kg, po administered once a day with five days on and two days off; assay type: organism-based; details: in vivo
[6] = Toxicity in immunocompetent female C57BL/6 mouse implanted with mouse MC-38 cells assessed as body weight loss at 50 mg/kg, po administered once a day with five days on and two days off; assay type: organism-based; details: in vivo; outline: as §2
[7] = Toxicity in immunocompetent female C57BL/6 mouse implanted with mouse Hepa1-6 cells assessed as body weight loss at 30 mg/kg, po administered once a day with five days on and two days off; assay type: organism-based; details: in vivo; outline: as §2
[8] = Toxicity in ICR mouse at 10 to 100 mg/kg administered for 14 days; assay type: organism-based; details: in vivo, 336 h, dose 10-100 mg/kg, time 14 day
[9] = Toxicity in ICR mouse assessed as decrease in creatinine level at 30 to 100 mg/kg administered for 14 days; assay type: organism-based; details: in vivo, 336 h, dose 30-100 mg/kg, time 14 day
[10] = Dose normalized AUC (0 to infinity) in male ICR mouse at 2 mg/kg, iv measured after 24 hrs by LC-MS/MS analysis; assay type: ADME, organism-based; details: in vivo; outline: as §1
[11] = Dose normalized AUC (0 to infinity) in male ICR mouse at 10 mg/kg, po measured after 24 hrs by LC-MS/MS analysis; assay type: ADME, organism-based; details: in vivo; outline: as §1
[12] = target: T1, Tyrosine-protein kinase Mer (Homo sapiens) (UniProt Q12866); assay: Inhibition of MER (unknown origin) at 1 uM preincubated for 15 mins followed by substrate and ATP addition and measured after 3 hrs by ADP-Glo kinase assay relative to control; details: time 195.0 min
T1 sequence (whole entry): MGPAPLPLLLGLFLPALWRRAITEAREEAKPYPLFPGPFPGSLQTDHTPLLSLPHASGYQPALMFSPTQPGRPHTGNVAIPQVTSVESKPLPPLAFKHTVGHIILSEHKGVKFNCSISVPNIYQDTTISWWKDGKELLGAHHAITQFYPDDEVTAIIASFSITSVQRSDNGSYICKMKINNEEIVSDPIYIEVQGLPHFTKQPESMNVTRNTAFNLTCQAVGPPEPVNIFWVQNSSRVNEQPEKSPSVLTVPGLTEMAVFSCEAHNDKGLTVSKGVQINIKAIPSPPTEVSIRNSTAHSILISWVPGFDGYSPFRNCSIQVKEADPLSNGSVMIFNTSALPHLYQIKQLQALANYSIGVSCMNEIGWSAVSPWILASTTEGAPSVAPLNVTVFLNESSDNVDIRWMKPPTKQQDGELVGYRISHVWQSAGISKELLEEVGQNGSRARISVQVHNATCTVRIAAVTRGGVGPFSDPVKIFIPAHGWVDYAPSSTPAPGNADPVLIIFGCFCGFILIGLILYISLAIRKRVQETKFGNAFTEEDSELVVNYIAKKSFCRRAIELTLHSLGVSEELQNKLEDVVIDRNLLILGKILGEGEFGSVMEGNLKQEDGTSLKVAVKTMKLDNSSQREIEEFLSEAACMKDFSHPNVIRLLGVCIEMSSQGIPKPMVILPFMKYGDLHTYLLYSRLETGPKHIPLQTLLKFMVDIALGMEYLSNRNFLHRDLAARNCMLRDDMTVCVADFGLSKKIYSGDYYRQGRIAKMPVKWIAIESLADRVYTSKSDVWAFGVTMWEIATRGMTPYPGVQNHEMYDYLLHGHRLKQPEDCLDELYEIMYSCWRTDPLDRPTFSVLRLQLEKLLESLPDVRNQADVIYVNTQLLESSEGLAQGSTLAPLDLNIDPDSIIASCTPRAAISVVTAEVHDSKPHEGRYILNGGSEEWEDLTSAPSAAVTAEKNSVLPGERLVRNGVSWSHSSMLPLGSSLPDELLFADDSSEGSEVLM

[13] = target: Tyrosine-protein kinase receptor UFO (Homo sapiens) (UniProt P30530); assay: Inhibition of AXL (unknown origin) at 1 uM preincubated for 15 mins followed by substrate and ATP addition and measured after 3 hrs by ADP-Glo kinase assay relative to control; details: time 195.0 min
Chain of Tyrosine-protein kinase receptor UFO (Homo sapiens) (P30530 whole entry): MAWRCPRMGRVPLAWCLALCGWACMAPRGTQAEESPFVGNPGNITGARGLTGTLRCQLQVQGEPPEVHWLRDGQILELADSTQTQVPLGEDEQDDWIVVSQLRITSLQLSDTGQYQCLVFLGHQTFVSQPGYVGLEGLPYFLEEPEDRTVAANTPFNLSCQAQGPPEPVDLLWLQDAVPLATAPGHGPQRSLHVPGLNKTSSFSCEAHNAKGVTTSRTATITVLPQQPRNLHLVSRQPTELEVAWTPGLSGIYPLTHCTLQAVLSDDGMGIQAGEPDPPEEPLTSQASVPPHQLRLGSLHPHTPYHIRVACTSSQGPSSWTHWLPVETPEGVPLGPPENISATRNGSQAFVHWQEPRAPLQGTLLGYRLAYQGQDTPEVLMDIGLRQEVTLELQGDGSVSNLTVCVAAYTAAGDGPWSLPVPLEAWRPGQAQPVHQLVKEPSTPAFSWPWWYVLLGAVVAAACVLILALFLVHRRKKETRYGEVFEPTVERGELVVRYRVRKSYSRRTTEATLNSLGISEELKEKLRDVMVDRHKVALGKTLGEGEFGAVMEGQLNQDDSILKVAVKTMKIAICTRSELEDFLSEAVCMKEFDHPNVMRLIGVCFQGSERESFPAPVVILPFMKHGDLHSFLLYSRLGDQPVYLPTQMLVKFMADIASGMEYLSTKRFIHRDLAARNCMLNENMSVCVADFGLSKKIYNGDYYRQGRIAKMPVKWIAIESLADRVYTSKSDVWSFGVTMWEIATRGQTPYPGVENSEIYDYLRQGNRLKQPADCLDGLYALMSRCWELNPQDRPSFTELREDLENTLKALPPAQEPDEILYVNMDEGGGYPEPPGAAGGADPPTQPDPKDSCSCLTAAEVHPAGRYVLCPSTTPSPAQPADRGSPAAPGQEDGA

[14] = target: Epidermal growth factor receptor (Homo sapiens) (UniProt P00533); assay: Inhibition of wildtype EGFR (unknown origin) at 1 uM by kinase Glo assay relative to control
Chain of Epidermal growth factor receptor (Homo sapiens) (P00533 whole entry): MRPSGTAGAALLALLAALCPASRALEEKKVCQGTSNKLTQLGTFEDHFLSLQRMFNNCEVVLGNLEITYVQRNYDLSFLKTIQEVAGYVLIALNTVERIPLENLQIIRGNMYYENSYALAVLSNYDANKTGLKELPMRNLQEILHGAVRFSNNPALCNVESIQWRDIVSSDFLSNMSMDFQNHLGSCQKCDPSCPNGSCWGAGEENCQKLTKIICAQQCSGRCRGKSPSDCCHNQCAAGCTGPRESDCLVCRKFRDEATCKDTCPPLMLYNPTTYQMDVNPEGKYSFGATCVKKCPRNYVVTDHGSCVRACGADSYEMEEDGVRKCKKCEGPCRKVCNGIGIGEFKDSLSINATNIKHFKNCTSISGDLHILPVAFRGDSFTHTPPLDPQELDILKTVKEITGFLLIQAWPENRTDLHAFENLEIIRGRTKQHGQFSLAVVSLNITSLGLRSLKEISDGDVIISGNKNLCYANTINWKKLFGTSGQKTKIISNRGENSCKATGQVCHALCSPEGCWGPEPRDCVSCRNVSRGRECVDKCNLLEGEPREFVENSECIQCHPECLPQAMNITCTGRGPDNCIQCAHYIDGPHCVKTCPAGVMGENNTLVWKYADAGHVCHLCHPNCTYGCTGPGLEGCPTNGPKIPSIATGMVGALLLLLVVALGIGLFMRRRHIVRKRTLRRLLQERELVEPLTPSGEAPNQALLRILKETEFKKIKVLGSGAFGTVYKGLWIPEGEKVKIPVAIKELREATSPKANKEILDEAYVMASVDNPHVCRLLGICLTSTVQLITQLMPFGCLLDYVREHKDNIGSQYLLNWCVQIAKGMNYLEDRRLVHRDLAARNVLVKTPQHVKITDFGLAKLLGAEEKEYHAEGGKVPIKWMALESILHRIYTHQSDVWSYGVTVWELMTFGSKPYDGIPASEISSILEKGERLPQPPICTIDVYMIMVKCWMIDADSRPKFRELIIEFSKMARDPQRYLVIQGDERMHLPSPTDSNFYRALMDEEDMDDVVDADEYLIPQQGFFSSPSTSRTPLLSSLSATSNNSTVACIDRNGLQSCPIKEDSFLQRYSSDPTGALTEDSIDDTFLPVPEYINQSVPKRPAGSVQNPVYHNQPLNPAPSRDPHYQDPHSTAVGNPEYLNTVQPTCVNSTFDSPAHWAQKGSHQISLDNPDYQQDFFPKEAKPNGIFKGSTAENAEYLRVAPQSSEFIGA
Outline: (§3)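 In-house Kinase-Glo luminescence assay on wild-type and T790M/L858R EGFR. Values are the mean of at least two independent experiments.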

[15] = test system: Epidermal growth factor receptor (Homo sapiens), P00533 [L858R,T790M]; assay: Inhibition of EGFR T790M/L858R double mutant (unknown origin) at 1 uM by kinase Glo assay relative to control; outline: as §3
Chain of Epidermal growth factor receptor (Homo sapiens), P00533 [L858R,T790M] (P00533 whole entry T790M/L858R, looked up): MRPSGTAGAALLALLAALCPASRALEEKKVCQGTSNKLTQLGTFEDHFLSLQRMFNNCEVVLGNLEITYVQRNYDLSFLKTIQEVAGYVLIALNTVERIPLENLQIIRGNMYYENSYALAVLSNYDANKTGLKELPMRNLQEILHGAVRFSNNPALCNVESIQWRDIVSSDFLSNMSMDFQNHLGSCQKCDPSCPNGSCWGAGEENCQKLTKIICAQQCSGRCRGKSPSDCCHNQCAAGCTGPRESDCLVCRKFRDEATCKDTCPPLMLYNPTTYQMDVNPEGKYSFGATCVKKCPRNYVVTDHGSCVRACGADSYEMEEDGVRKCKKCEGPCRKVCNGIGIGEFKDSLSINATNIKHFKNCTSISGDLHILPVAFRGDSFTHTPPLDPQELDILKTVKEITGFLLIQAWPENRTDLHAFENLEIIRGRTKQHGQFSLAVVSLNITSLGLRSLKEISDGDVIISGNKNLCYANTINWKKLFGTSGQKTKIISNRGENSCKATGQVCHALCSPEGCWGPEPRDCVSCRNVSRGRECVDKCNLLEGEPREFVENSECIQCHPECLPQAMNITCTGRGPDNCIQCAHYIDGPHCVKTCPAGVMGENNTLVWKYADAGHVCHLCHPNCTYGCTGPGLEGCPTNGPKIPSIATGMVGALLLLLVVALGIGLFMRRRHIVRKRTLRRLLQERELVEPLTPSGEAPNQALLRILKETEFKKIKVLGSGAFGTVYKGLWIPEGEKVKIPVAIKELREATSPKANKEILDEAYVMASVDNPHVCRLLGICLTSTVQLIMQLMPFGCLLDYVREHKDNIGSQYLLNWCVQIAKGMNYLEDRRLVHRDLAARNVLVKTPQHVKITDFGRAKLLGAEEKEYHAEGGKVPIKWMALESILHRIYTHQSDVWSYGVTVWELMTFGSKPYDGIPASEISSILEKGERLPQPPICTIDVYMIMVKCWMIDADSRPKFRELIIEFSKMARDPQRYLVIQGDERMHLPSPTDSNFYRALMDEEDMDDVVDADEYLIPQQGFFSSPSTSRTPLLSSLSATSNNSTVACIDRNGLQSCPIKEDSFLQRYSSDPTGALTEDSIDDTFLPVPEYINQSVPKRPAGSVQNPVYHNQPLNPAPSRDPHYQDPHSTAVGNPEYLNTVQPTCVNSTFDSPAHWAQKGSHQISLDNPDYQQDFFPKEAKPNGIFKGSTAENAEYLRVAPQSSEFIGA

[16] = Toxicity in ICR mouse assessed as decrease in creatinine level at 100 mg/kg administered for 14 days; assay type: organism-based; details: in vivo, 336 h, time 14 day
[17] = Dose normalized AUC (0 to infinity) in male ICR mouse at 3 mg/kg, iv measured after 24 hrs by LC-MS/MS analysis; assay type: ADME, organism-based; details: in vivo; outline: as §1
[18] = Dose normalized AUC (0 to infinity) in male ICR mouse at 3 mg/kg, po measured after 24 hrs by LC-MS/MS analysis; assay type: ADME, organism-based; details: in vivo; outline: as §1
[19] = Toxicity in immunocompetent female C57BL/6 mouse implanted with mouse MC-38 cells assessed as body weight loss at 25 to 50 mg/kg, po administered twice a day with five days on and two days off for 3 weeks; assay type: organism-based; details: in vivo, 504 h, dose 25-50 mg/kg
Outline: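 Female C57BL/6 mice aged 6–7 weeks bearing subcutaneous MC38 (10⁵ cells) tumors, treated from 50–60 mm³. Dosing was 25 or 50 mg/kg oral BID on a five-on/two-off schedule for 3 weeks. Body weight was recorded weekly. n = 8 per group.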

[20] = test system: MDA-MB-231; assay: Antitumor activity against MER/AXL overexpressing human MDA-MB-231 cells xenografted in immunodeficient NOD/SCID mouse model assessed as tumor growth inhibition at 25 mg/kg, po administered twice a day with five days on and two days off for 4 weeks relative to control; assay type: functional; details: MDA-MB-231, 672 h, read-out: TGI
Outline: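 Female NOD/SCID mice (6–7 weeks old) were given 5 million Mycoplasma-free MDA-MB-231 cells in 1:1 matrigel/medium, implanted subcutaneously. After randomization at about 150 mm³ average tumor volume, mice got oral drug or vehicle, BID, FOTO, for 4 weeks, n = 8 per group. Caliper volumes (L×W×W/2) were measured weekly. %TGI = [1 − ΔT/ΔC]×100, with Δ taken from day 0.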

[21] = test system: MDA-MB-231; assay: Antitumor activity against MER/AXL overexpressing human MDA-MB-231 cells xenografted in immunodeficient NOD/SCID mouse model assessed as tumor growth inhibition at 25 mg/kg, po administered twice a day with five days on and two days off for 4 weeks in presence of bemcentinib relative to control; assay type: functional; details: MDA-MB-231, 672 h, read-out: TGI
Outline: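 MDA-MB-231 cells (5 million, 1:1 matrigel/medium) implanted in 6–7-week-old female NOD/SCID mice. Dosing began at about 150 mm³ mean tumor volume: 25 mg/kg oral BID on a five-on/two-off schedule for 4 weeks, given alone or in combination.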

[22] = target: T2, Tyrosine-protein kinase Mer (Homo sapiens, UniProt Q12866); assay: Inhibition of MER (unknown origin) by KINOMEScan assay
T2 sequence (Q12866 whole entry): T1 sequence (whole entry)

[23] = test system: MDA-MB-231; assay: Antitumor activity against MER/AXL overexpressing human MDA-MB-231 cells xenografted in immunodeficient NOD/SCID mouse model assessed as tumor growth inhibition at 25 mg/kg, po administered twice a day with five days on and two days off for 4 weeks in presence of (1r,4r)-4-(2-(butylamino)-5-(4-((4-methylpiperazin-1-yl)methyl)phenyl)-7H-pyrrolo[2,3-d]pyrimidin-7-yl)cyclohexan-1-ol relative to …; assay type: functional; details: MDA-MB-231, 672 h, read-out: TGI

SMILES: O=C(Nc1ccc(F)cc1)C1(C(=O)Nc2ccc(Oc3ncnc4oc(-c5ccccc5)cc34)cc2)CC1
inhibition [12]: 4%
inhibition [13]: 53%
inhibition [14]: 4%
inhibition [15]: 1%

SMILES: COc1cc2nccc(Oc3ccc(NC(=O)c4cc5c(n(-c6ccccc6)c4=O)CCCC5=O)nc3)c2cc1OC [TAMNORZATINIB]
Activity [4]: Non-Toxic
Activity [5]: Non-Toxic
Activity [6]: Non-Toxic
Activity [7]: Non-Toxic
Activity [16]: Toxic

SMILES: CCCCNc1ncc2c(-c3ccc(CN4CCN(C)CC4)cc3)cn([C@H]3CC[C@H](O)CC3)c2n1
inhibition in vivo at 25 mg/kg [20]: 15.9%
inhibition in vivo at 25 mg/kg [21]: 52.4%

SMILES: Nc1cccc(-c2c(-c3ccccc3)oc3ncnc(Oc4ccc(NC(=S)NC(=O)Cc5ccccc5)cc4)c23)c1
inhibition [12]: 9%
inhibition [13]: 95%
inhibition [14]: 1%
inhibition [15]: -6%

SMILES: Nc1cccc(-c2c(-c3ccccc3)oc3ncnc(Oc4ccc(NC(=O)C5(C(=O)Nc6ccc(F)cc6)CC5)cc4)c23)c1
inhibition [12]: 71%
inhibition [13]: 100%
inhibition [14]: 0%
inhibition [15]: -9%

SMILES: Nc1nc(Nc2ccc3c(c2)CC[C@@H](N2CCCC2)CC3)nn1-c1cc2c(nn1)-c1ccccc1CCC2 [BEMCENTINIB]
inhibition in vivo at 25 mg/kg [20]: 7.7%
inhibition in vivo at 25 mg/kg [23]: 52.4%

SMILES: O=C(Nc1ccc(F)cc1)C1(C(=O)Nc2ccc(Oc3ncnc4oc(-c5ccccc5)c(-c5ccccc5)c34)cc2)CC1
inhibition [12]: 41%
inhibition [13]: 98%
inhibition [14]: 3%
inhibition [15]: 2%

SMILES: Nc1cccc(-c2c(-c3ccccc3)oc3ncnc(Nc4ccc(NC(=O)C5(C(=O)Nc6ccc(F)cc6)CC5)cc4)c23)c1
inhibition [12]: 19%
inhibition [13]: 92%
inhibition [14]: 1%
inhibition [15]: -4%

Now from value to compound, other results behind:

Vdss [1]: 52 L/kg
SMILES: CN(C)Cc1cccc(-c2c(-c3cnn(C)c3)oc3ncnc(Oc4ccc(NC(=O)c5cccn(-c6ccc(F)cc6)c5=O)cc4)c23)c1
Activity [2]: Non-Toxic
Activity [3]: Non-Toxic
Activity [4]: Non-Toxic
Activity [5]: Non-Toxic
Activity [6]: Non-Toxic
Activity [7]: Non-Toxic
Activity [8]: Non-Toxic
Activity [9]: Toxic

AUC/dose [10]: 454.5 ng.hr/ml per mg/kg
AUC/dose [11]: 2.6 ng.hr/ml per mg/kg
SMILES: Cn1cc(-c2oc3ncnc(Oc4ccc(NC(=O)c5cccn(-c6ccc(F)cc6)c5=O)cc4)c3c2-c2cccc(N3CCNCC3)c2)cn1

AUC/dose [17]: 3985.3 ng·h/mL
AUC/dose [18]: 764 ng·h/mL
SMILES: Cn1cc(-c2oc3ncnc(Oc4ccc(NC(=O)c5cccn(-c6ccc(F)cc6)c5=O)cc4)c3c2-c2cccc(N)c2)cn1
Activity [19]: Non-Toxic
Activity [2]: Non-Toxic
Activity [3]: Non-Toxic

IC50 [22]: 0.8 nM
SMILES: Cc1ccc(C(=O)Nc2ccc(Oc3cc4cnn(C)c4cc3-c3cn[nH]c3)c(F)c2)c(=O)n1-c1ccc(F)cc1 [MERESTINIB]

AUC/dose [10]: 3330.5 ng.hr/ml per mg/kg
AUC/dose [11]: 15.3 ng.hr/ml per mg/kg
SMILES: CNc1cccc(-c2c(-c3cnn(C)c3)oc3ncnc(Oc4ccc(NC(=O)c5cccn(-c6ccc(F)cc6)c5=O)cc4)c23)c1

AUC/dose [10]: 221 ng.hr/ml per mg/kg
AUC/dose [11]: 32.8 ng.hr/ml per mg/kg
SMILES: CN1CCN(c2cccc(-c3c(-c4cnn(C)c4)oc4ncnc(Oc5ccc(NC(=O)c6cccn(-c7ccc(F)cc7)c6=O)cc5)c34)c2)CC1

AUC/dose [10]: 483 ng.hr/ml per mg/kg
SMILES: Cn1cc(-c2oc3ncnc(Oc4ccc(NC(=O)c5cccn(-c6ccc(F)cc6)c5=O)cc4)c3c2-c2cccc(CN)c2)cn1

Source: ChEMBL document CHEMBL5500411, “Discovery of Dual MER/AXL Kinase Inhibitors as Bifunctional Small Molecules for Inhibiting Tumor Growth and Enhancing Tumor Immune Microenvironment” (J Med Chem, 2024)
